In publication PMC8473721 (Journal of Inflammation Research, 2021):

Tested on: MCF-7 human breast tumor xenograft
Experiment: In vivo anticancer activity in human breast tumor xenograft model
Design: species or system female nude (nu/nu) mice
Details: 10 mg/kg BW
Procedure, shortened: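 Female nu/nu mice (6~7 weeks) were given about 1.5×10^7 MCF-7 cells subcutaneously in the dorsal back, in medium:Matrigel 1:1. Estradiol cyclopentyl propionate (100 µg/mouse) was given s.c. twice weekly. Once tumors reached ≥5 mm, mice were randomised, six per group, to 5 mg/kg BW test compound for 45 days, paclitaxel 10 mg/kg, or vehicle. Tumor size, BW and toxicity signs were recorded every 4 days.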

In the case of CC(=O)O[C@H]1C(=O)[C@@]2(C)[C@H]([C@H](OC(=O)c3ccccc3)[C@]3(O)C[C@H](OC(=O)[C@H](O)[C@@H](NC(=O)c4ccccc4)c4ccccc4)C(C)=C1C3(C)C)[C@]1(OC(C)=O)CO[C@@H]1C[C@@H]2O [paclitaxel], the tumor growth is reported as “significantly (p<0.001) inhibited tumor growth”.
